Laboratory results taken from ChEMBL document CHEMBL4513216, “Probing the Open Global Health Chemical Diversity Library for Multistage-Active Starting Points for Next-Generation Antimalarials” (ACS Infect Dis, 2020).

Experiment: Toxicity liver stage against HepG2, at 10uM
Format: cell-based
Design: test concentration 10 uM, cell line HepG2-A16-CD81EGFP
Conditions: human, HepG2-A16-CD81EGFP cells; read-out: INHIBITION
Procedure, shortened: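 Uninfected HepG2-A16-CD81EGFP cells, 3 × 10^3 per well, 1536-well, plated on prespotted compound at 10 μM final, parasite-free screening media added to match infected plates; puromycin 10 μM positive, DMSO 0.5% negative; run in parallel with 48 h PbLuc assay at 37 °C, 5% CO2; viability by CellTiter-Glo luminescence, normalized to controls.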

Structure (SMILES) | cytotoxicity at 10 µM [%]
COC(=O)COn1c(SCC(=O)OC)nc2ccccc2c1=O | -8.38
Cc1ncc(CN(C)C(=O)Nc2cccc(N3CCOC3=O)c2)s1 | 5.31
O=c1cc(CNCc2ccc3c(c2)OCO3)nc2ccc(Br)cn12 | -2.62
CC(C)CS(=O)(=O)Nc1ccc([C@H]2OCC(=O)N[C@@H]2CO)cc1 | 2.79
CC[C@H]1CN2CC[C@H]1C[C@@H]2CNC(=O)Nc1cccc(C#N)c1 | -0.201
CCOCCCNC(=O)C1(C)CCC(=O)N1c1cc(OC)ccc1OC (stereo not given) | 0.957
Cc1ccc2snc(C(=O)N3CCN(C(=O)NCCC(C)C)CC3)c2c1 | -0.964
CC(O)CN1CCC(=O)N(Cc2ccccc2)Cc2ccccc21 (stereo not given) | -3.37
COCC(O)CN1CCC(=O)N(CC=C(C)C)Cc2ccccc21 (stereo not given) | 1.87
O=c1c(NCCNCCO)c(N2CCN(Cc3ccccc3)CC2)c1=O | -5.9
O=C(Cn1cnc2sccc2c1=O)NCCCc1nnc2ccccn12 | 5.84
COc1ccc(CCC(=O)NCc2cc(C)on2)cc1 | -56.4
COC(=O)CN1N=C(C(=O)N2CCCC2)S(=O)(=O)c2ccccc21 | -8.25
COc1cc(OC)cc(C(=O)NCC(c2cccn2C)N2CCCC2)c1 (stereo not given) | 11.2
COc1cccc(NC(=O)NCC(C)(O)CCSC)c1OC (stereo not given) | 0.253
CCc1cc(=O)n(CCNC(=O)Nc2ccc(OC(F)(F)F)cc2)cn1 | -0.898
CC(C)(C)c1cc(=O)n2c(n1)SCC(C(=O)NCc1cccs1)C2 (stereo not given) | 12.9
COCCN(Cc1ccoc1)C(=O)c1ccccc1OC | 6.28
O=C(c1ccccn1)N1CCN(c2cnnc(N3CCCC3)c2)CC1 | 4.74
FC1(F)CCNCC12CCN(c1ccccn1)C2 (stereo not given) | -0.31
Cc1nccc([C@@H]2C[C@H]3CN(S(=O)(=O)c4ccccc4)C[C@H]3O2)n1 | 1.32
CC(C)CO[C@@H]1CC[C@H]2[C@H]1OCCN2S(=O)(=O)C1CC1 | 4.04
CC(=O)c1cn(CCC(=O)NCCC(=O)O)c2ccccc12 | 7.13
CC(C)CC1SCC(=O)Nc2c1cnn2-c1ccc(F)cc1 (stereo not given) | 6.82
CCOC(=O)c1sc(NC(=O)CN(C)S(C)(=O)=O)c(C#N)c1C | 16.6
COCCO[C@H]1CCN(C(=O)c2cc(C)on2)[C@H]1Cc1ccccc1 | 8.22
COc1ccc(CCNC(=O)Cn2ncc3c2c(C)nn3C)cc1 | 8.93

Structure (SMILES) | cytotoxicity at 10 µM [%]
Cc1ccc(NC(=O)CN2CCOCC2)c(F)c1 | 5.76
CN1CCCC1CCNC(=O)c1ccccc1-n1cc(CN)cn1 (stereo not given) | 3.44
COc1nc2cc(C)ccc2cc1CN(C)Cc1n[nH]c2c1CCCC2 | 4.03
CCN1CCCC(O)(c2nc(C)c(CCOc3ccccc3Cl)s2)CC1 (stereo not given) | -26.2
O=C(Cn1cc(Cl)cn1)N1CCCC(c2ccn[nH]2)C1 (stereo not given) | -22.5
O=C(O)c1cccc(CN2CCC(c3ccnc4ccnn34)CC2)c1 | -16.2
CNc1cc(C2CCCN(S(=O)(=O)c3cn[nH]c3)C2)ccn1 (stereo not given) | -24
O=C(c1sccc1-n1cnnn1)N1CCC2(CCCCC2)CC1 | 9.09
CC(CC(=O)c1ccccc1)NC(=O)c1ccon1 (stereo not given) | -10.7
Fc1cccnc1N1CCC(NCc2cccc3cn[nH]c23)C1 (stereo not given) | 13.6
COc1ccc(C(=O)CCC(=O)NCc2ncc(C)s2)cc1F | -11.8
Cn1cnc2cc(C(=O)NS(=O)(=O)c3ccc(F)cc3)ccc21 | -8.95
CS(=O)(=O)CCSCc1cc(F)cc2cccnc12 | -1.46
CCC(NC(=O)CNCC(F)(F)F)c1cc(F)ccc1F (stereo not given) | -4.56
Cc1cc(C)n(C2CN(CCc3ccccn3)C2)n1 | 3.65
OCCN1CCN(CCOCC(F)(F)F)CC1 | -4.47
O=C(c1ccc(O)c(Cl)c1)N(Cc1ccncc1)C1CC1 | -8.99
O=C(NC1CCS(=O)(=O)C1)c1sccc1-c1ccc(F)cc1 (stereo not given) | 8.14
COc1cccc(CNC(=O)C(c2cccc(F)c2)N2CCOCC2)c1 (stereo not given) | -6.24
Cc1ccc(CN(C)C(=O)CN2CC(n3cccn3)C2)o1 | -0.0582
CCS(=O)(=O)N1CC[C@H](OC)[C@@H]1Cc1ccncc1 | 5.43
Cc1noc(C)c1CN1CC[C@H]2C[C@@H](c3nccs3)O[C@@H]2C1 | -5.33
CCCc1cc(C(=O)N2Cc3cnc(C(C)(C)C)nc3C2)ccn1 | -0.807
CN(Cc1ccccc1)c1cnn(CC2COCCO2)c(=O)c1 (stereo not given) | -12.4
Cc1ccccc1OCC(=O)N1CCOC2(CNCCOC2)C1 (stereo not given) | -2.96
Cn1ccnc1CN1C[C@@H](CN2CCCCCC2)[C@@H](CO)C1 | -2.63
O=C(O)[C@@H]1CN(Cc2c[nH]c(CC3CCCC3)n2)C[C@H]1c1ccccn1 | 3.86

Structure (SMILES) | cytotoxicity at 10 µM [%]
Cc1cccc(C(=O)N2CC(=O)N(c3ccccc3Cl)CC2C)n1 (stereo not given) | -7.25
Cc1cccnc1CN1CCN(C(=O)c2cnn(C(C)C)c2)CC1 | 0.616
CCn1ncnc1CN1CCC(CNC(=O)c2cccc(C)c2)C1 (stereo not given) | -2.59
CN(C)C[C@@H]1CN(C(=O)CCC2CCCC2)C[C@@H]1CO | -2.94
O=C(Nc1ccccc1)c1cc2n(n1)CCCN(C(=O)c1ccc[nH]1)C2 | 3.99
Cc1cc(CN(C)C(=O)C2CC(=O)N(Cc3cccnc3)C2)on1 (stereo not given) | 2.95
CCC(C(=O)NCc1ccncc1)N(c1ccccc1)S(C)(=O)=O (stereo not given) | -1.17
Cc1oc(-c2ccsc2)nc1CN1CC[C@@H]2CCCC[C@H]2C1 | 7.16
NC(=O)c1csc(N2CCCC(c3n[nH]c(=O)n3-c3ccccc3)C2)n1 (stereo not given) | 8.84
Cc1nonc1CN(C)CC1(O)CCCN(CCC2CCCCC2)C1=O (stereo not given) | 49.4
COCCN1CCN(Cc2ccc(F)c(C)c2)[C@H]2CS(=O)(=O)C[C@H]21 | -25.5
Cc1cccnc1CNCC1(O)CCCN(Cc2ccc(F)cc2)C1=O (stereo not given) | -12.3
Cc1ccc(NC2CCN(C(=O)Cc3c(C)noc3C)CC2)nn1 | -8.13
Cc1nc(C)n(CC2CCCCN2Cc2nc(-c3ccoc3)no2)n1 (stereo not given) | 1.98
Cc1nn(-c2ccccc2)nc1C(=O)N1CCCC1c1cnn(C)c1 (stereo not given) | -0.857
O=C(c1cccc2c1OCO2)N1CCCC(n2cccn2)C1 (stereo not given) | -8.72
Cc1csc(C(Cc2ccsc2)NC(=O)CN(C)Cc2ccccn2)n1 (stereo not given) | 0.258
CN(C)CCN1CCCC12CCCN(C(=O)c1cccnc1)C2 (stereo not given) | -0.95
Cc1ccc2c(n1)N(Cc1csc(C)n1)CCN(C1CCOC1)C2 (stereo not given) | 9.28
O=C(NC1CC1)C1=CC2(CCN(CCO)CC2)c2ccccc21 | 1.41
CC(C)NC(=O)[C@H]1C[C@@H]2[C@@H](C1)OCCN2Cc1cccnc1 | 2.39
CS(=O)(=O)N1CCCC12CCN(Cc1nccs1)CC2 | 8.1
c1cnc(N2CCC3(CCN(CC4CCCC4)CC3)C2)nc1 | 0.845
COc1cccc(CN2C[C@@H]3COC[C@]3(COCc3ccncc3)C2)c1 | 3.52
CC(C)NC(=O)N1CC[C@@H](N(C)C)[C@@H]1Cc1ccncc1 | 5.53
c1ccc(COC2C[C@@H]3CN(Cc4cncnc4)C[C@@H]3C2)cc1 (stereo not given in full) | -40
